In ChEMBL document CHEMBL2417481, “Regioselective synthesis of 6-substituted-2-amino-5-bromo-4(3H)-pyrimidinones and evaluation of their antiviral activity” (Eur J Med Chem, 2013):

What was measured:
Human alphaherpesvirus 3 [1] = experiment: Antiviral activity against thymidine kinase negative Varicella-zoster virus 07-1 infected in human HEL cells assessed as reduction in the virus plaque formation; assay type: functional, organism-based; conditions: Human alphaherpesvirus 3, 07-1, HEL
Summary of the method: (§1)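 Confluent HEL fibroblast cultures received 20 PFU of VZV together with varying compound concentrations. Plaque formation was read when it reached completion in untreated virus controls.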

Felid alphaherpesvirus 1 = experiment: Antiviral activity against Feline Herpes virus infected in cat CRFK cells assessed as inhibition of virus-induced cytopathic effect by MTS assay; assay type: functional, organism-based; conditions: Felid alphaherpesvirus 1, CRFK
Feline coronavirus = experiment: Antiviral activity against Feline coronavirus infected in cat CRFK cells assessed as inhibition of virus-induced cytopathic effect by MTS assay; assay type: functional, organism-based; conditions: Alphacoronavirus 1, CRFK
Human respirovirus 3 = experiment: Antiviral activity against Parainfluenza virus 3 infected in african green monkey Vero cells assessed as reduction in virus-induced cytopathogenicity; assay type: functional, organism-based; conditions: Human respirovirus 3, Vero
Summary of the method: (§2)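 Confluent Vero monolayers in 96-well plates were inoculated with 100 CCID50 of virus together with varying compound concentrations. Cytopathicity was scored once it was complete in untreated virus-infected control cultures.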

Cytomegalovirus [2] = experiment: Antiviral activity against Cytomegalovirus Davis infected in human HEL cells assessed as reduction in virus plaque formation; assay type: functional, organism-based; conditions: Human betaherpesvirus 5, Davis
Summary of the method: (§3)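 Confluent HEL fibroblasts were inoculated with 100 PFU of CMV at graded compound concentrations. Plaques were counted once formation was complete in untreated infected controls.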

Cytomegalovirus [3] = experiment: Antiviral activity against Cytomegalovirus AD-169 infected in human HEL cells assessed as reduction in virus plaque formation; assay type: functional, organism-based; conditions: Human betaherpesvirus 5, AD-169, HEL; summary of the method: as §3
[4] = tested on: Respiratory syncytial virus; experiment: Antiviral activity against Respiratory syncytial virus Long infected in human HeLa cells assessed as reduction in virus-induced cytopathogenicity; assay type: functional, organism-based
Summary of the method: (§4)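 Confluent cell monolayers (Vero, HeLa, HEL or MDCK, as named in each line) were infected with 100 CCID50 of virus while exposed to a range of compound concentrations. Cytopathicity was scored once it was complete in untreated infected controls.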

Punta Toro virus = experiment: Antiviral activity against Punta Toro virus infected in african green monkey Vero cells assessed as reduction in virus-induced cytopathogenicity; assay type: functional, organism-based; summary of the method: as §4
Influenza A virus [5] = experiment: Antiviral activity against Influenza A virus H1N1 infected in MDCK cells assessed as reduction in virus-induced cytopathogenicity; assay type: functional, organism-based; summary of the method: as §4
Human alphaherpesvirus 3 [6] = experiment: Antiviral activity against thymidine kinase positive Varicella-zoster virus OKA infected in human HEL cells assessed as reduction in virus plaque formation; assay type: functional, cell-based, Human herpesvirus 3 strain Oka vaccine; conditions: Human alphaherpesvirus 3, OKA; summary of the method: as §1
Human alphaherpesvirus 2 = experiment: Antiviral activity against Herpes simplex virus-2 G infected in human HEL cells assessed as reduction in virus-induced cytopathogenicity; assay type: functional, organism-based; conditions: Human alphaherpesvirus 2, strain G; summary of the method: as §4
Influenza B virus = experiment: Antiviral activity against Influenza B virus infected in MDCK cells assessed as reduction in virus-induced cytopathogenicity; assay type: functional, organism-based; summary of the method: as §4
[7] = Cytotoxicity against african green monkey Vero cells assessed as morphological changes; assay type: cell-based; conditions: chlorocebus sabaeus
Influenza A virus [8] = experiment: Antiviral activity against Influenza A virus […] infected in MDCK cells assessed as reduction in virus-induced cytopathogenicity; assay type: functional, organism-based; summary of the method: as §4
Sindbis virus = experiment: Antiviral activity against Sindbis virus infected in african green monkey Vero cells assessed as reduction in virus-induced cytopathogenicity; assay type: functional, organism-based; summary of the method: as §4
[9] = Cytotoxicity against MDCK cells assessed as morphological changes; assay type: cell-based, Canis lupus familiaris; conditions: dog
Coxsackievirus B4 [10] = experiment: Antiviral activity against Coxsackievirus B4 infected in african green monkey Vero cells assessed as reduction in virus-induced cytopathogenicity; assay type: functional, organism-based; conditions: Enterovirus B; summary of the method: as §4
[11] = Cytotoxicity against human HEL cells assessed as morphological changes; assay type: cell-based
[12] = Cytotoxicity against human HeLa cells assessed as morphological changes; assay type: cell-based
[13] = tested on: Vesicular stomatitis virus; experiment: Antiviral activity against Vesicular stomatitis virus infected in human HeLa cells assessed as reduction in virus-induced cytopathogenicity; assay type: functional, organism-based; summary of the method: as §4
[14] = Cytotoxicity against cat CRFK cells assessed as cell viability by MTS assay; assay type: cell-based, Felis catus
Human alphaherpesvirus 1 [15] = experiment: Antiviral activity against Herpes simplex virus-1 KOS infected in human HEL cells assessed as reduction in virus-induced cytopathogenicity; assay type: functional, organism-based; conditions: Human alphaherpesvirus 1, KOS; summary of the method: as §4
Coxsackievirus B4 [16] = experiment: Antiviral activity against Coxsackievirus B4 infected in human HeLa cells assessed as reduction in virus-induced cytopathogenicity; assay type: functional, organism-based; conditions: Enterovirus B; summary of the method: as §4
Human alphaherpesvirus 1 [17] = experiment: Antiviral activity against thymidine kinase negative […] Herpes simplex virus-1 KOS infected in human HEL cells assessed as reduction in virus-induced cytopathogenicity; assay type: functional, organism-based; conditions: Human alphaherpesvirus 1, KOS; summary of the method: as §4
[18] = tested on: Mammalian orthoreovirus 1; experiment: Antiviral activity against Reovirus-1 infected in african green monkey Vero cells assessed as reduction in virus-induced cytopathogenicity; assay type: functional, organism-based; conditions: Mammalian orthoreovirus 1, Vero; summary of the method: as §2
[19] = tested on: Vesicular stomatitis virus; experiment: Antiviral activity against Vesicular stomatitis virus infected in human HEL cells assessed as reduction in virus-induced cytopathogenicity; assay type: functional, organism-based; summary of the method: as §4

CC(C)(O)Cc1nc(N)[nH]c(=O)c1Br
100 µM: EC50 (Cytomegalovirus [3]) | EC50 (Human alphaherpesvirus 3 [6])
> 100 µM: EC50 (Felid alphaherpesvirus 1) | EC50 (Feline coronavirus) | EC50 (Human respirovirus 3) | EC50 (Cytomegalovirus [2]) | EC50 [4] | EC50 (Punta Toro virus) | EC50 (Influenza A virus [5]) | EC50 (Human alphaherpesvirus 2) | EC50 (Influenza B virus) | MCC [7] | EC50 (Influenza A virus [8]) | EC50 (Sindbis virus) | MCC [9] | EC50 (Coxsackievirus B4 [10]) | MCC [11] | MCC [12] | MCC [14] | EC50 (Human alphaherpesvirus 1 [15]) | EC50 (Coxsackievirus B4 [16]) | EC50 (Human alphaherpesvirus 1 [17]) | EC50 [18] | EC50 [19]
79.5 µM: EC50 (Human alphaherpesvirus 3 [1])
45 µM: EC50 [13]

Nc1nc(CC(O)c2ccc(Cl)cc2)c(Br)c(=O)[nH]1 (centres undefined)
> 100 µM: EC50 (Felid alphaherpesvirus 1) | EC50 (Feline coronavirus) | EC50 (Human respirovirus 3) | EC50 [4] | EC50 (Punta Toro virus) | EC50 (Influenza A virus [5]) | EC50 (Human alphaherpesvirus 2) | EC50 (Influenza B virus) | MCC [7] | EC50 (Influenza A virus [8]) | EC50 (Sindbis virus) | MCC [9] | EC50 (Coxsackievirus B4 [10]) | MCC [11] | MCC [12] | MCC [14] | EC50 (Human alphaherpesvirus 1 [15]) | EC50 (Coxsackievirus B4 [16]) | EC50 (Human alphaherpesvirus 1 [17]) | EC50 [18] | EC50 [19]
100 µM: EC50 (Human alphaherpesvirus 3 [1]) | EC50 (Cytomegalovirus [2]) | EC50 (Cytomegalovirus [3]) | EC50 (Human alphaherpesvirus 3 [6])
45 µM: EC50 [13]

Nc1nc(CC(O)c2ccccc2C(F)(F)F)c(Br)c(=O)[nH]1 (centres undefined)
> 100 µM: EC50 (Human alphaherpesvirus 3 [1]) | EC50 (Felid alphaherpesvirus 1) | EC50 (Feline coronavirus) | EC50 (Human respirovirus 3) | EC50 (Cytomegalovirus [2]) | EC50 (Cytomegalovirus [3]) | EC50 [4] | EC50 (Punta Toro virus) | EC50 (Influenza A virus [5]) | EC50 (Human alphaherpesvirus 3 [6]) | EC50 (Human alphaherpesvirus 2) | EC50 (Influenza B virus) | MCC [7] | EC50 (Influenza A virus [8]) | EC50 (Sindbis virus) | MCC [9] | EC50 (Coxsackievirus B4 [10]) | MCC [11] | MCC [12] | EC50 [13] | MCC [14] | EC50 (Human alphaherpesvirus 1 [15]) | EC50 (Coxsackievirus B4 [16]) | EC50 (Human alphaherpesvirus 1 [17]) | EC50 [18] | EC50 [19]

COc1ccc(/C=C/c2nc(N)[nH]c(=O)c2Br)cc1OC
> 100 µM: EC50 (Human alphaherpesvirus 3 [1]) | EC50 (Felid alphaherpesvirus 1) | EC50 (Feline coronavirus) | EC50 (Human respirovirus 3) | EC50 (Cytomegalovirus [2]) | EC50 (Cytomegalovirus [3]) | EC50 [4] | EC50 (Punta Toro virus) | EC50 (Human alphaherpesvirus 3 [6]) | EC50 (Human alphaherpesvirus 2) | MCC [7] | EC50 (Sindbis virus) | EC50 (Coxsackievirus B4 [10]) | MCC [11] | MCC [12] | MCC [14] | EC50 (Human alphaherpesvirus 1 [15]) | EC50 (Coxsackievirus B4 [16]) | EC50 (Human alphaherpesvirus 1 [17]) | EC50 [18] | EC50 [19]
45 µM: EC50 [13]
> 20 µM: EC50 (Influenza A virus [5]) | EC50 (Influenza B virus) | EC50 (Influenza A virus [8])
100 µM: MCC [9]
